Assay results reported in PMC4603714 (Drug Design, Development and Therapy, 2015).
pIC50: −log10 of the molar value. Read-outs that look alike come from different tables or passages of the source.

Assays:
[1] = test system: HDAC (HeLa cell nuclear extract); assay: In vitro HDAC inhibition fluorescence assay; type: biochemical, human; settings: read-out: HeLa cell nuclear extract IC50, substrate Boc-Lys(acetyl)-AMC, mean of three experiments
Summary of the method: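 HeLa nuclear extract preincubated with test compound at several concentrations, 10 min at 37°C. Boc-Lys(acetyl)-AMC then added and incubated 30 min at 37°C. Reaction stopped with developer containing trypsin and trichostatin A. Fluorescence read 20 min later (ex 390/em 460 nm). Inhibition calculated relative to control wells. IC50 obtained by regression of concentration against inhibition ratio.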

U937 cells = assay: In vitro antiproliferative assay; type: cell-based; settings: Homo sapiens, U-937, 48 h, read-out: U937 IC50
Summary of the method: (§1)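 Cells kept in RPMI-1640 with 10% FBS at 37°C, 5% CO2. Passaged into plates the day before dosing and grown at least 4 h before test compound was added. Exposure was 48 h, then 0.5% MTT for 4 h. Formazan was dissolved in DMSO for 15 min and absorbance read at 570 nm. Inhibition was taken relative to control wells, and IC50 was obtained by regression of concentration versus inhibition ratio.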

H7402 cells = assay: In vitro antiproliferative assay; type: cell-based; settings: Homo sapiens, H7402, 48 h, read-out: H7402 IC50
Summary of the method: as §1

HeLa cells = assay: In vitro antiproliferative assay; type: cell-based; settings: Homo sapiens, 48 h, read-out: HeLa IC50
Summary of the method: as §1

U266 cells = assay: In vitro antiproliferative assay; type: cell-based; settings: Homo sapiens, U-266, 48 h, read-out: U266 IC50
Summary of the method: as §1

KG-1 cells = assay: In vitro antiproliferative assay; type: cell-based; settings: Homo sapiens, KG-1, 48 h, read-out: KG-1 IC50
Summary of the method: as §1

HCT116 cells = assay: In vitro antiproliferative assay; type: cell-based; settings: Homo sapiens, HCT-116, 48 h, read-out: HCT116 IC50
Summary of the method: as §1

U937 xenograft = assay: In vivo antitumor assay in U937 xenograft model; parameters: species or system male athymic nude mice (BALB/c-nu)
Summary of the method: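 U937 cells were injected subcutaneously into the right flank of male BALB/c-nu mice aged 5–6 weeks. After about 10 days, at roughly 100 mm3, mice were randomized six per group. Dosing was oral, 100 mg/kg daily for 12 days, with controls given an equal volume of PBS. Calipers were used every 3 days, V = ab2/2, and RTV = Vt/V0. Body weight was tracked. Tumors were weighed and organs inspected at necropsy. Analysis used a two-tailed t-test, P<0.05.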

[2] = test system: HDAC (HeLa cell nuclear extract); settings: read-out: HeLa cell nuclear extract IC50; HDAC inhibition; ref Zhang et al.[8]; cited from earlier work
[3] = U937 xenograft mice, 100 mg/kg once a day orally for 12 days

SMILES | pIC50 [1] | pIC50 (U937 cells) | other results
O=C(Nc1cccc2ccccc12)N[C@H](C(=O)Nc1ccc(C(=O)NO)cc1)c1ccccc1 [Compound 7k, (S)-N-Hydroxy-4-(2-(3-(naphthalen-1-yl)ureido)-2-phenylacetamido)benzamide] | 6.90 | – | –
O=C(/C=C/c1ccc(NC(=O)[C@@H](NC(=O)Nc2ccccc2Cl)c2ccccc2)cc1)NO [Compound 16a, (S, E)-3-(4-(2-(3-(2-Chlorophenyl)ureido)-2-phenylacetamido)phenyl)-N-hydroxyacrylamide] | 6.89 | – | –
O=C(NO)c1ccc(NC(=O)[C@@H](NC(=O)c2ccc3nccnc3c2)c2ccccc2)cc1 [Compound 8b, (S)-N-(2-((4-(Hydroxycarbamoyl)phenyl)amino)-2-oxo-1-phenylethyl)quinoxaline-6-carboxamide] | 6.79 | 4.98 | –
O=C(/C=C/c1ccc(NC(=O)[C@@H](NC(=O)Nc2ccccc2Br)c2ccccc2)cc1)NO [Compound 16c, (S, E)-3-(4-(2-(3-(2-Bromophenyl)ureido)-2-phenylacetamido)phenyl)-N-hydroxyacrylamide] | 7.04 | – | –
O=C(Nc1cccc(Cl)c1)N[C@H](C(=O)Nc1ccc(C(=O)NO)cc1)c1ccccc1 [Compound 7b, (S)-4-(2-(3-(3-Chlorophenyl)ureido)-2-phenylacetamido)-N-hydroxybenzamide] | 7.90 | 5.54 | –
COc1ccccc1CN[C@H](C(=O)Nc1ccc(C(=O)NO)cc1)c1ccccc1 [Compound 9a, (S)-N-Hydroxy-4-(2-((2-methoxybenzyl)amino)-2-phenylacetamido)benzamide] | 6.98 | 6.12 | pIC50 (H7402 cells): 5.39; pIC50 (HeLa cells): 5.10; pIC50 (U266 cells): 5.82; pIC50 (KG-1 cells): 5.96; pIC50 (HCT116 cells): 5.85
O=C(NO)c1ccc(NC(=O)[C@@H](NC(=O)c2ccc3ncccc3c2)c2ccccc2)cc1 [Compound 8a, (S)-N-(2-((4-(Hydroxycarbamoyl)phenyl)amino)-2-oxo-1-phenylethyl)quinoline-6-carboxamide] | 6.77 | 4.98 | –
COc1cc(CN[C@H](C(=O)Nc2ccc(C(=O)NO)cc2)c2ccccc2)ccc1O [Compound 9g, (S)-N-Hydroxy-4-(2-((4-hydroxy-3-methoxybenzyl)amino)-2-phenylacetamido)benzamide] | 7.14 | 5.70 | pIC50 (H7402 cells): 6.70; pIC50 (HeLa cells): 6.70; pIC50 (U266 cells): 5.37; pIC50 (KG-1 cells): 5.25; pIC50 (HCT116 cells): 5.21
Cc1ccc(NC(=O)N[C@H](C(=O)Nc2ccc(C(=O)NO)cc2)c2ccccc2)cc1 [Compound 7g, (S)-N-Hydroxy-4-(2-phenyl-2-(3-(p-tolyl)ureido)acetamido)benzamide] | 8.57 | 5.51 | –
O=C(NO)c1ccc(NC(=O)[C@@H](NCc2ccc(Cl)cc2)c2ccccc2)cc1 [Compound 9e, (S)-4-(2-((4-Chlorobenzyl)amino)-2-phenylacetamido)-N-hydroxybenzamide] | 7.86 | 6.02 | pIC50 (H7402 cells): 5.02; pIC50 (HeLa cells): 4.81; pIC50 (U266 cells): 5.52; pIC50 (KG-1 cells): 5.70; pIC50 (HCT116 cells): 5.52
O=C(Nc1ccc(Cl)cc1Cl)N[C@H](C(=O)Nc1ccc(C(=O)NO)cc1)c1ccccc1 [Compound 7h, (S)-4-(2-(3-(2,4-Dichlorophenyl)ureido)-2-phenylacetamido)-N-hydroxybenzamide] | 8.92 | 5.29 | –
O=C(NO)c1ccc(NC(=O)[C@@H](NCc2ccccc2Br)c2ccccc2)cc1 [Compound 9c, (S)-4-(2-((2-Bromobenzyl)amino)-2-phenylacetamido)-N-hydroxybenzamide] | 7.89 | 6.08 | pIC50 (H7402 cells): 5.15; pIC50 (HeLa cells): 4.82; pIC50 (U266 cells): 5.68; pIC50 (KG-1 cells): 5.82; pIC50 (HCT116 cells): 5.64
Cc1ccccc1NC(=O)N[C@H](C(=O)Nc1ccc(/C=C/C(=O)NO)cc1)c1ccccc1 [Compound 16d, (S, E)-N-Hydroxy-3-(4-(2-phenyl-2-(3-(o-tolyl)ureido)acetamido)phenyl)acrylamide] | 6.09 | – | –
Cc1ccccc1NC(=O)N[C@H](C(=O)Nc1ccc(C(=O)NO)cc1)c1ccccc1 [Compound 7f, (S)-N-Hydroxy-4-(2-phenyl-2-(3-(o-tolyl)ureido)acetamido)benzamide] | 8.20 | – | –
COc1cccc(CN[C@H](C(=O)Nc2ccc(C(=O)NO)cc2)c2ccccc2)c1 [Compound 9d, (S)-N-Hydroxy-4-(2-((3-methoxybenzyl)amino)-2-phenylacetamido)benzamide] | 7.15 | 6.28 | pIC50 (H7402 cells): 5.46; pIC50 (HeLa cells): 5.27; pIC50 (U266 cells): 6.01; pIC50 (KG-1 cells): 6.05; Relative increment ratio (T/C) (U937 xenograft; U937 xenograft in nude mice, 100 mg/kg once a day orally for 12 days): 43%; Body weight loss (U937 xenograft; [3]): no significant body weight loss; Toxic signs in macroscopic analysis of liver and spleen (U937 xenograft; [3]): no evident toxic signs; Oral antitumor activity (U937 xenograft; U937 xenograft, 100 mg/kg po, tumor growth curve and final tumor tissue size): comparable with SAHA; pIC50 (HCT116 cells): 5.89
Cc1cc(C)cc(NC(=O)N[C@H](C(=O)Nc2ccc(C(=O)NO)cc2)c2ccccc2)c1 [Compound 7i, (S)-4-(2-(3-(3,5-Dimethylphenyl)ureido)-2-phenylacetamido)-N-hydroxybenzamide] | 7.82 | 5.24 | –
O=C(Nc1ccccc1Cl)N[C@H](C(=O)Nc1ccc(C(=O)NO)cc1)c1ccccc1 [Compound 7c, (S)-4-(2-(3-(2-Chlorophenyl)ureido)-2-phenylacetamido)-N-hydroxybenzamide] | 8.64 | 5.36 | –
O=C(/C=C/c1ccc(NC(=O)[C@@H](NC(=O)Nc2ccccc2F)c2ccccc2)cc1)NO [Compound 16b, (S, E)-3-(4-(2-(3-(2-Fluorophenyl)ureido)-2-phenylacetamido)phenyl)-N-hydroxyacrylamide] | 6.67 | – | –
O=C(NO)c1ccc(NC(=O)[C@@H](NC(=O)c2ccc3cc[nH]c3c2)c2ccccc2)cc1 [Compound 8c, (S)-N-(2-((4-(Hydroxycarbamoyl)phenyl)amino)-2-oxo-1-phenylethyl)-1H-indole-6-carboxamide] | 6.97 | 5.01 | –
CCc1cccc(CC)c1NC(=O)N[C@H](C(=O)Nc1ccc(C(=O)NO)cc1)c1ccccc1 [Compound 7j, (S)-4-(2-(3-(2,6-Diethylphenyl)ureido)-2-phenylacetamido)-N-hydroxybenzamide] | 6.75 | – | –
O=C(NO)c1ccc(NC(=O)[C@@H](NCc2ccc(O)cc2)c2ccccc2)cc1 [Compound 9f, (S)-N-Hydroxy-4-(2-((4-hydroxybenzyl)amino)-2-phenylacetamido)benzamide] | 7.30 | 6.01 | pIC50 (H7402 cells): 4.91; pIC50 (HeLa cells): 5.17; pIC50 (U266 cells): 5.48; pIC50 (KG-1 cells): 5.60; pIC50 (HCT116 cells): 5.52
O=C(CCCCCCC(=O)Nc1ccccc1)NO [SAHA, suberoylanilide hydroxamic acid] | – | – | pIC50 [2]: 6.84
O=C(NO)c1ccc(NC(=O)[C@@H](NC(=O)c2cc3ccccc3[nH]2)c2ccccc2)cc1 [Compound 8d, (S)-N-(2-((4-(Hydroxycarbamoyl)phenyl)amino)-2-oxo-1-phenylethyl)-1H-indole-2-carboxamide] | 7.28 | 5.05 | –
O=C(Nc1ccccc1Br)N[C@H](C(=O)Nc1ccc(C(=O)NO)cc1)c1ccccc1 [Compound 7e, (S)-4-(2-(3-(2-Bromophenyl)ureido)-2-phenylacetamido)-N-hydroxybenzamide] | 8.39 | 5.70 | –
O=C(Nc1ccccc1F)N[C@H](C(=O)Nc1ccc(C(=O)NO)cc1)c1ccccc1 [Compound 7d, (S)-4-(2-(3-(2-Fluorophenyl)ureido)-2-phenylacetamido)-N-hydroxybenzamide] | 7.12 | – | –
O=C(NO)c1ccc(NC(=O)[C@@H](NC(=O)c2cnccn2)c2ccccc2)cc1 [Compound 8e, (S)-N-(2-((4-(Hydroxycarbamoyl)phenyl)amino)-2-oxo-1-phenylethyl)pyrazine-2-carboxamide] | 6.45 | – | –
COc1cccc(NC(=O)N[C@H](C(=O)Nc2ccc(C(=O)NO)cc2)c2ccccc2)c1 [Compound 7a, (S)-N-Hydroxy-4-(2-(3-(3-methoxyphenyl)ureido)-2-phenylacetamido)benzamide] | 7.88 | 5.21 | –
O=C(NO)c1ccc(NC(=O)[C@@H](NCc2ccccc2Cl)c2ccccc2)cc1 [Compound 9b, (S)-4-(2-((2-Chlorobenzyl)amino)-2-phenylacetamido)-N-hydroxybenzamide] | 7.25 | 5.96 | pIC50 (H7402 cells): 5.38; pIC50 (HeLa cells): 5.22; pIC50 (U266 cells): 5.62; pIC50 (KG-1 cells): 5.47; pIC50 (HCT116 cells): 5.26
